Measurements published in ChEMBL document CHEMBL1138710, “A nonhydrolyzable analogue of phosphotyrosine, and related aryloxymethano- and aryloxyethano-phosphonic acids as motifs for inhibition of phosphatases” (Bioorg Med Chem Lett, 2004).

Experiments:
Homo sapiens [1] = organism: Homo sapiens; assay: Inhibition constant for human placental alkaline phosphatase at pH 9
In short: (§1)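 Competitive inhibition kinetics with p-nitrophenyl phosphate as substrate at 25°C, in 100 mM TRIS, 1 mM ZnCl2, 1 mM MgCl2, pH 9.0. Ki (mM) was derived from the competitive inhibition rate equation.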

[2] = target: Secreted effector protein (Yersinia pestis) (UniProt O68720); assay: Inhibition constant for YOP protein tyrosine phosphatase at pH 6.6
In short: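 Competitive Ki (mM) measured at 25°C against p-nitrophenyl phosphate substrate, in 100 mM succinate, 150 mM NaCl, pH 6.6.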

[3] = target: T1, Serine/threonine-protein phosphatase (Enterobacteria phage lambda) (UniProt P03772); assay: Inhibition constant for lambda protein phosphatase in presence of [Mn2+] at 5 mM pH 7.3
T1 sequence (whole entry): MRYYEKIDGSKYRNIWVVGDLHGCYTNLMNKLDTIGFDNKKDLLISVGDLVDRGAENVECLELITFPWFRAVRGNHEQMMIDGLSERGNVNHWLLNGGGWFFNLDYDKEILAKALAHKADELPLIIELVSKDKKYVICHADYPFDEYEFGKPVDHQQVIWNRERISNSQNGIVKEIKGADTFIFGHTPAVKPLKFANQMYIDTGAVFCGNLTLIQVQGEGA

[4] = Inhibition constant for protein phosphatase 2C in presence of [Mn2+] at 1 mM pH 7.5
In short: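 Kinetics at 25°C with p-nitrophenyl phosphate substrate in 100 mM TRIS, 1 mM MnCl₂, 1 mM DTT, pH 7.5. Mn²⁺ was lowered from 5 mM for compounds precipitating at that level. Substrate Km was 1.1 mM and matched within error at both Mn²⁺ levels. Ki (mM) from a competitive inhibition model.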

[5] = target: Alkaline phosphatase (Escherichia coli K-12) (UniProt P00634); assay: Inhibition constant for Escherichia coli alkaline phosphatase at pH 9; No reduction in rate
Chain of Alkaline phosphatase (Escherichia coli K-12) (P00634 whole entry): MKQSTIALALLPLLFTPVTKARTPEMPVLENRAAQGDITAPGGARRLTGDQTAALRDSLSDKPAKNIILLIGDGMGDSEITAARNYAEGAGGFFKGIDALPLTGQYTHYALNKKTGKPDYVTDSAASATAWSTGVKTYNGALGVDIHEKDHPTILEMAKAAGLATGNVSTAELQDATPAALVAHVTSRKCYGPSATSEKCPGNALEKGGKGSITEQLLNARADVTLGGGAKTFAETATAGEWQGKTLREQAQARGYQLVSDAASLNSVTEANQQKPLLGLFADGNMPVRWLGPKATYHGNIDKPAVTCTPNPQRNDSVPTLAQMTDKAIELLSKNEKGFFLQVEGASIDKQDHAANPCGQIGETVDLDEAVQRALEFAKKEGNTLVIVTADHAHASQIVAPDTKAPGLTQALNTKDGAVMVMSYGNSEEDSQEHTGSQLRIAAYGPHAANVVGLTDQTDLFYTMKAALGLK

[6] = target: Alkaline phosphatase (Escherichia coli K-12) (UniProt P00634); assay: Inhibition constant for Escherichia coli alkaline phosphatase at pH 9; in short: as §1
[7] = Inhibition constant protein phosphatase 2C in presence of [Mn2+] at 5 mM pH 7.5
In short: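 Competitive inhibition kinetics with p-nitrophenyl phosphate substrate (Km 1.1 mM under these conditions) at 25°C, in 100 mM TRIS, 5 mM MnCl2, 1 mM DTT, pH 7.5. Ki (mM) was derived from the competitive inhibition rate equation.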

Homo sapiens [8] = organism: Homo sapiens; assay: Inhibition constant for human placental alkaline phosphatase at pH 9; No reduction in rate

O=P(O)(O)COc1ccccc1
Inhibition (Homo sapiens [1]): 0.9 mM
Inhibition [2]: 5 mM
Inhibition [3]: 0.27 mM
Inhibition [4]: 0.32 mM
Inhibition [5]: No inhibition

N[C@@H](Cc1ccc(OCP(=O)(O)O)cc1)C(=O)O
Inhibition [6]: 5 mM
Inhibition (Homo sapiens [1]): 1.7 mM
Inhibition [2]: 21 mM
Inhibition [3]: 0.02 mM
Inhibition [7]: 0.76 mM

O=P(O)(O)CSc1ccccc1
Inhibition [6]: 0.04 mM
Inhibition (Homo sapiens [1]): 0.13 mM
Inhibition [2]: 4.6 mM
Inhibition [3]: 0.33 mM
Inhibition [4]: 0.17 mM

O=C(O)c1cccc2cc(OCP(=O)(O)O)ccc12
Inhibition [6]: 4.2 mM
Inhibition (Homo sapiens [1]): 3.4 mM
Inhibition [2]: 2.2 mM
Inhibition [3]: 0.03 mM
Inhibition [7]: 0.06 mM

O=P(O)(O)CCOc1ccccc1
Inhibition [6]: 0.1 mM
Inhibition (Homo sapiens [1]): 0.11 mM
Inhibition [2]: 2.17 mM
Inhibition [3]: 0.05 mM
Inhibition [4]: 0.4 mM

N[C@H](Cc1ccc(OCP(=O)(O)O)cc1)C(=O)O
Inhibition [6]: 4.8 mM
Inhibition (Homo sapiens [1]): 1.85 mM
Inhibition [2]: 0.63 mM
Inhibition [3]: 0.03 mM
Inhibition [7]: 0.34 mM

O=C(O)Cc1ccc(OCP(=O)(O)O)cc1
Inhibition [6]: 5.1 mM
Inhibition [2]: 12 mM
Inhibition [3]: 0.19 mM
Inhibition [7]: 0.13 mM
Inhibition (Homo sapiens [8]): No inhibition

O=P(O)(O)CCSc1ccccc1
Inhibition [6]: 0.9 mM
Inhibition (Homo sapiens [1]): 0.69 mM
Inhibition [2]: 10 mM
Inhibition [3]: 0.14 mM
Inhibition [4]: 0.3 mM

O=C(O)Cc1ccc(OCCP(=O)(O)O)cc1
Inhibition [6]: 0.6 mM
Inhibition (Homo sapiens [1]): 0.14 mM
Inhibition [2]: 19 mM
Inhibition [3]: 0.12 mM
Inhibition [7]: 0.23 mM

O=P(O)(O)COc1ccc2ccccc2c1
Inhibition [6]: 4 mM
Inhibition (Homo sapiens [1]): 1.1 mM
Inhibition [2]: 6.3 mM
Inhibition [3]: Precipitation
Inhibition [7]: Precipitation
